In ChEMBL document CHEMBL3297702, “Improving photodynamic inactivation of bacteria in dentistry: highly effective and fast killing of oral key pathogens with novel tooth-colored type-II photosensitizers” (J Med Chem, 2014):

Columns and labels:
[1] = tested on: Streptococcus mutans; assay: Toxicity in Streptococcus mutans ATCC 25175 assessed as reduction of log10 CFU at 1 to 250 uM incubated for 10 secs under dark condition measured after 48 hrs by agar plating method
Method in brief: (§1)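 Dark controls. Overnight BHI cultures (EF, SM, AN aerobic; AA anaerobic; 37 °C) were washed into PBS at 10^7–10^8 cells/mL. They were mixed 1:1 with photosensitizer at final 0–250 µM and incubated 10 s, 7.5 min or 15 min, then kept in the dark for 20, 40 or 120 s. Tenfold dilutions were plated: EF on Mueller-Hinton agar, aerobic 24 h; SM on BHI agar, aerobic 48 h; AN on blood agar, aerobic 48 h; AA on BHI agar, anaerobic 48 h; all at 37 °C. CFU were compared with untreated controls; medians of three independent experiments in triplicate.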

[2] = tested on: Aggregatibacter actinomycetemcomitans; assay: Toxicity in Aggregatibacter actinomycetemcomitans ATCC 43718 assessed as reduction of log10 CFU under dark condition at 1 to 250 uM incubated for 10 secs under dark condition measured after 48 hrs by agar plating method; design: species or system Y4; method in brief: as §1
[3] = tested on: Actinomyces naeslundii; assay: Photodynamic inactivation of Actinomyces naeslundii T14V assessed as reduction of log10 CFU at 10 uM incubated prior to irradiation with 25 j/cm'2 for 20 secs measured after 48 hrs by agar plating method (reference value: <1 no unit); type: functional
Method in brief: (§2)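 A. naeslundii T14V grown overnight at 37 °C, shaken, aerobically in BHI broth. Harvested at stationary phase, resuspended in PBS to 10^7–10^8 bacteria/mL (OD600). Mixed 1:1 with PS (final 0–250 µM) or water, 10 s incubation, then blue photopolymerizer light (1260 ± 50 mW/cm2) or dark. Tenfold dilutions plated on blood agar, aerobic 37 °C 48 h, CFU counted; medians of three independent experiments in triplicate.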

[4] = tested on: Actinomyces naeslundii; assay: Photodynamic inactivation of Actinomyces naeslundii T14V assessed as reduction of log10 CFU at 5 uM incubated prior to irradiation with 150 j/cm'2 for 120 secs measured after 48 hrs by agar plating method (reference value: <1 no unit); type: functional; method in brief: as §2
[5] = tested on: Actinomyces naeslundii; assay: Photodynamic inactivation of Actinomyces naeslundii T14V assessed as reduction of log10 CFU at 10 uM incubated prior to irradiation with 150 j/cm'2 for 120 secs measured after 48 hrs by agar plating method (reference value: <1 no unit); type: functional; method in brief: as §2
[6] = tested on: Actinomyces naeslundii; assay: Toxicity in Actinomyces naeslundii T14V assessed as reduction of log10 CFU at 1 to 250 uM incubated for 10 secs under dark condition measured after 48 hrs by agar plating method; type: organism-based; settings: in vivo; method in brief: as §1
[7] = tested on: Aggregatibacter actinomycetemcomitans; assay: Photodynamic inactivation of Aggregatibacter actinomycetemcomitans ATCC 43718 assessed as reduction of log10 CFU at 100 uM incubated prior to irradiation with 25 j/cm'2 for 20 secs measured after 48 hrs by agar plating method relative to control; type: functional, Y4
Method in brief: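 A. actinomycetemcomitans ATCC 43718 cultured overnight in BHI broth under anaerobic conditions, 37 °C with shaking. Stationary-phase cells were spun down, taken up in PBS to 10^7–10^8/mL, and combined 1:1 with PS (final 0–250 µM) or water. After 10 s they were irradiated at 1260 ± 50 mW/cm2 or kept dark. Serial dilutions went onto BHI agar, incubated anaerobically at 37 °C for 48 h, and CFU were scored. Results are medians from 3 experiments × triplicate versus untreated controls.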

[8] = Stability of the compound in acidic medium at 60 uM at pH 2 after 5 to 30 mins by UV-vis spectra analysis; type: physicochemical; settings: buffer, pH 2, 60 µM
Method in brief: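 UV-Vis absorption spectra recorded in buffer solutions at different pH values after 5 and 30 min incubation.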

[9] = Stability of the compound in D2O assessed as aggregate formation by measuring shift of spectrum in aromatic region at > 0.5 ppm at 50 to 90 degC by NMR analysis; type: physicochemical
[10] = Stability of the compound in D2O assessed as aggregation at 1 to 20 mM by NMR analysis; type: physicochemical; settings: 20000 µM
Method in brief: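 ¹H NMR, aromatic region, in D2O at 1, 5, 10 and 20 mM; shifts referenced to external TMS, 1 ppm = 400 Hz; spectra compared across concentrations for dimerisation.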

[11] = tested on: Enterococcus faecalis; assay: Photodynamic inactivation of biofilm of Enterococcus faecalis ATCC 29212 monospecies assessed as reduction of log10 CFU at 100 uM preincubated for 60 mins followed by irradiation with 600 mW/cm'2 for 120 secs measured after 24 hrs by agar plating method; type: functional
[12] = tested on: Streptococcus mutans; assay: Toxicity in Streptococcus mutans ATCC 25175 assessed as reduction of log10 CFU at 1 to 250 uM incubated for 10 secs to 15 mins under dark condition measured after 48 hrs by agar plating method; method in brief: as §1
[13] = tested on: Enterococcus faecalis; assay: Photodynamic inactivation of biofilm of Enterococcus faecalis ATCC 29212 polyspecies assessed as reduction of log10 CFU at 100 uM preincubated for 60 mins followed by irradiation with 600 mW/cm'2 for 120 secs measured after 24 hrs by agar plating method; type: functional
[14] = tested on: Actinomyces naeslundii; assay: Toxicity in Actinomyces naeslundii T14V assessed as reduction of log10 CFU at 1 to 250 uM incubated for 10 secs to 15 mins under dark condition measured after 48 hrs by agar plating method; type: organism-based; settings: in vivo; method in brief: as §1
[15] = tested on: Actinomyces naeslundii; assay: Photodynamic inactivation of biofilm of Actinomyces naeslundii T14V polyspecies assessed as reduction of log10 CFU at 100 uM preincubated for 60 mins followed by irradiation with 600 mW/cm'2 for 120 secs measured after 28 hrs by agar plating method; type: functional
[16] = tested on: Aggregatibacter actinomycetemcomitans; assay: Toxicity in Aggregatibacter actinomycetemcomitans ATCC 43718 assessed as reduction of log10 CFU under dark condition at 1 to 250 uM incubated for 10 secs to 15 mins under dark condition measured after 48 hrs by agar plating method; design: species or system Y4; method in brief: as §1
[17] = tested on: Enterococcus faecalis; assay: Toxicity in Enterococcus faecalis ATCC 29212 assessed as reduction of log10 CFU at 1 to 250 uM incubated for 10 secs to 15 mins under dark condition measured after 24 hrs by agar plating method; type: organism-based; settings: in vivo; method in brief: as §1
[18] = tested on: Actinomyces naeslundii; assay: Photodynamic inactivation of biofilm of Actinomyces naeslundii T14V monospecies assessed as reduction of log10 CFU at 100 uM preincubated for 60 mins followed by irradiation with 600 mW/cm'2 for 120 secs measured after 28 hrs by agar plating method; type: functional

Row | Stability [8] | Activity [9] [mM] | Stability [10] | SMILES | Activity [1] | Activity [2] | log10cfu [3] | log10cfu [4] | log10cfu [5] | Activity [6] | log10cfu [7] | log10cfu [11] | Activity [12] | log10cfu [13] | Activity [14] | log10cfu [15] | Activity [16] | Activity [17] | log10cfu [18]
1 | – | – | – | C[N+](C)(CCO)CC1=Cc2cccc3cccc(c23)C1=O.[Cl-] | Non-toxic | Non-toxic | <3 | <5 | <5 | Non-toxic | > 3 | – | – | – | – | – | – | – | –
2 | Stable | 70 | Unstable | C[N+](C)(C)CC1=Cc2cccc3cccc(c23)C1=O.[Cl-] | – | – | – | – | – | – | – | – | – | – | – | – | – | – | –
3 | Stable | – | – | O=C1C(C[n+]2ccccc2)=Cc2cccc3cccc1c23.[Cl-] | – | – | > 5 | > 5 | – | – | >6 | >5 | Non-toxic | >5 | Non-toxic | >5 | Non-toxic | Non-toxic | >5
